Measured values taken from ChEMBL document CHEMBL1153011, “Mechanism of unusual formation of 3-(5-phenyl-3H-[1,2,4]dithiazol-3-yl)chromen-4-ones and 4-oxo-4H-chromene-3-carbothioic acid N-phenylamides and their antimicrobial evaluation” (2009).
≈ marks a conversion by molar mass, not a printed value. Calls of active or inactive are those of the source. The calls are words filed in the database; no cut-off is given here.

Key:
Escherichia coli [1] = assay: Antibacterial activity against Escherichia coli MTCC 119 at 5 x 10^-5 ug/ml after 24 hrs by disk diffusion assay; format: functional; conditions: MTCC 119, 24 h, read-out: GI
In short: (§1)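 Disk diffusion. 100 µl of 4-h nutrient-broth cultures spread on Mueller Hinton agar. Compounds in DMSO (1/10) applied to 8 mm paper disks. After 24 h at 37 °C, growth-inhibition zone diameter measured. DMSO negative control; chloramphenicol and ciprofloxacin positive controls.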

Escherichia coli [2] = assay: Antibacterial activity against Escherichia coli MTCC 119 after overnight incubation by broth dilution method; format: functional
In short: (§2)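 Bacteria grown at 37 °C on nutrient agar. Compounds dissolved in DMSO (1/10) and tested in twofold serial dilutions in Mueller Hinton broth in tubes. Inoculum was a McFarland-standardized suspension, final 5 × 10^5 CFU/ml, with growth and sterility control tubes. Incubation overnight at 37 °C. MIC read by OD600 as the lowest concentration with no turbidity. DMSO negative control; chloramphenicol and ciprofloxacin positive controls.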

Aspergillus niger = assay: Antifungal activity against Aspergillus niger MTCC 281 after 24 to 72 hrs by broth dilution method; format: functional
In short: (§3)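 Fungi grown at 25 °C on Sabouraud dextrose agar. Compounds dissolved in DMSO (1/10) and tested at several concentrations in Sabouraud dextrose broth in tubes. Conidial suspension at final 1 × 10^5 CFU/ml, with growth and sterility control tubes. […] DMSO negative control; fluconazole positive control.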

Pseudomonas aeruginosa [3] = assay: Antibacterial activity against Pseudomonas aeruginosa MTCC 741 at 2.5 x 10^-5 ug/ml after 24 hrs by disk diffusion assay; format: functional, organism-based; in short: as §1
Pseudomonas aeruginosa [4] = assay: Antibacterial activity against Pseudomonas aeruginosa MTCC 741 at 5 x 10^-5 ug/ml after 24 hrs by disk diffusion assay; format: functional, organism-based; in short: as §1
Shigella flexneri [5] = assay: Antibacterial activity against Shigella flexneri MTCC 1457 after overnight incubation by broth dilution method; format: functional; in short: as §2
Staphylococcus aureus [6] = assay: Antibacterial activity against Staphylococcus aureus MTCC 740 at 1 x 10^-4 ug/ml after 24 hrs by disk diffusion assay; format: functional; conditions: MTCC 740, 24 h, read-out: GI; in short: as §1
Escherichia coli [7] = assay: Antibacterial activity against Escherichia coli MTCC 119 at 1 x 10^-4 ug/ml after 24 hrs by disk diffusion assay; format: functional; conditions: MTCC 119, 24 h, read-out: GI; in short: as §1
Shigella flexneri [8] = assay: Antibacterial activity against Shigella flexneri MTCC 1457 at 5 x 10^-5 ug/ml after 24 hrs by disk diffusion assay; format: functional; conditions: MTCC 1457, 24 h, read-out: GI; in short: as §1
Pseudomonas aeruginosa [9] = assay: Antibacterial activity against Pseudomonas aeruginosa MTCC 741 at 1 x 10^-4 ug/ml after 24 hrs by disk diffusion assay; format: functional, organism-based; in short: as §1
Candida tropicalis = assay: Antifungal activity against Candida tropicalis MTCC 230 after 24 to 72 hrs by broth dilution method; format: functional; in short: as §3
Pseudomonas aeruginosa [10] = assay: Antibacterial activity against Pseudomonas aeruginosa MTCC 741 after overnight incubation by broth dilution method; format: functional; in short: as §2
Shigella flexneri [11] = assay: Antibacterial activity against Shigella flexneri MTCC 1457 at 1 x 10^-4 ug/ml after 24 hrs by disk diffusion assay; format: functional; conditions: MTCC 1457, 24 h, read-out: GI; in short: as §1
Staphylococcus aureus [12] = assay: Antibacterial activity against Staphylococcus aureus MTCC 740 at 5 x 10^-5 ug/ml after 24 hrs by disk diffusion assay; format: functional; conditions: MTCC 740, 24 h, read-out: GI; in short: as §1
Geotrichum candidum = assay: Antifungal activity against Geotrichum candidum MTCC 3993 after 24 to 72 hrs by broth dilution method; format: functional; in short: as §3
Candida albicans = assay: Antifungal activity against Candida albicans MTCC 227 after 24 to 72 hrs by broth dilution method; format: functional; in short: as §3
Staphylococcus aureus [13] = assay: Antibacterial activity against Staphylococcus aureus MTCC 740 after overnight incubation by broth dilution method; format: functional; in short: as §2
Shigella flexneri [14] = assay: Antibacterial activity against Shigella flexneri MTCC 1457 at 2.5 x 10^-5 ug/ml after 24 hrs by disk diffusion assay; format: functional; conditions: MTCC 1457, 24 h, read-out: GI; in short: as §1
Staphylococcus aureus [15] = assay: Antibacterial activity against Staphylococcus aureus MTCC 740 at 2.5 x 10^-5 ug/ml after 24 hrs by disk diffusion assay; format: functional; conditions: MTCC 740, 24 h, read-out: GI; in short: as §1
Escherichia coli [16] = assay: Antibacterial activity against Escherichia coli MTCC 119 at 2.5 x 10^-5 ug/ml after 24 hrs by disk diffusion assay; format: functional; conditions: MTCC 119, 24 h, read-out: GI; in short: as §1

Structure (SMILES)	inhibition of growth at 50 pg/mL (Escherichia coli [1])	MIC (Escherichia coli [2])	MIC (Aspergillus niger)	growth inhibition (GI) (Pseudomonas aeruginosa [3])	growth inhibition (GI) (Pseudomonas aeruginosa [4])	MIC (Shigella flexneri [5])	inhibition of growth at 0.0001 µg/mL (Staphylococcus aureus [6])	inhibition of growth at 0.0001 µg/mL (Escherichia coli [7])	inhibition of growth at 50 pg/mL (Shigella flexneri [8])	growth inhibition (GI) (Pseudomonas aeruginosa [9])	MIC (Candida tropicalis)	MIC (Pseudomonas aeruginosa [10])	inhibition of growth at 0.0001 µg/mL (Shigella flexneri [11])	inhibition of growth at 50 pg/mL (Staphylococcus aureus [12])	MIC (Geotrichum candidum)	MIC (Candida albicans)	MIC (Staphylococcus aureus [13])	inhibition of growth at 25 pg/mL (Shigella flexneri [14])	inhibition of growth at 25 pg/mL (Staphylococcus aureus [15])	inhibition of growth at 25 pg/mL (Escherichia coli [16])
O=c1c(C2N=C(c3ccccc3)SS2)coc2ccc(F)cc12 (stereo not given)	12.3%	120 µg/mL (≈ 349 µM)	50 µg/mL (≈ 146 µM)	inactive	inactive	80 µg/mL (≈ 233 µM)	48.8%	80.9%	62.3%	inactive	42 µg/mL (≈ 122 µM)	inactive	100%	23.9%	32 µg/mL (≈ 93.2 µM)	30 µg/mL (≈ 87.4 µM)	205 µg/mL (≈ 597 µM)	28.4%	–	–
OC(Cn1cncn1)(Cn1cncn1)c1ccc(F)cc1F [FLUCONAZOLE]	–	–	49 µg/mL (≈ 160 µM)	–	–	–	–	–	–	–	25 µg/mL (≈ 81.6 µM)	–	–	–	9 µg/mL (≈ 29.4 µM)	24 µg/mL (≈ 78.4 µM)	–	–	–	–
O=c1c(C(=S)Nc2ccccc2)coc2cc(Cl)ccc12	42.6%	115 µg/mL (≈ 364 µM)	80 µg/mL (≈ 253 µM)	inactive	inactive	96 µg/mL (≈ 304 µM)	81%	87.6%	52.2%	inactive	60 µg/mL (≈ 190 µM)	inactive	100%	43.6%	–	60 µg/mL (≈ 190 µM)	125 µg/mL (≈ 396 µM)	–	–	–
O=C(N[C@H](CO)[C@H](O)c1ccc([N+](=O)[O-])cc1)C(Cl)Cl [CHLORAMPHENICOL]	–	2.5 µg/mL (≈ 7.74 µM)	–	–	–	5.6 µg/mL (≈ 17.3 µM)	–	–	–	–	–	2.7 µg/mL (≈ 8.36 µM)	–	–	–	–	13.6 µg/mL (≈ 42.1 µM)	–	–	–
O=c1c(C(=S)Nc2ccccc2)coc2ccc(F)cc12	73.8%	68 µg/mL (≈ 227 µM)	120 µg/mL (≈ 401 µM)	inactive	inactive	–	–	100%	–	inactive	–	inactive	–	–	–	–	–	–	–	–
O=c1c(C2N=C(c3ccccc3)SS2)coc2ccc(Cl)cc12 (stereo not given)	49.6%	100 µg/mL (≈ 278 µM)	125 µg/mL (≈ 347 µM)	inactive	inactive	90 µg/mL (≈ 250 µM)	100%	100%	55.8%	inactive	28 µg/mL (≈ 77.8 µM)	inactive	100%	51.5%	30 µg/mL (≈ 83.4 µM)	28 µg/mL (≈ 77.8 µM)	98 µg/mL (≈ 272 µM)	27.3%	26.4%	22%
O=c1c(C(=S)Nc2ccccc2)coc2cc(Cl)c(Cl)cc12	78.3%	64 µg/mL (≈ 183 µM)	–	inactive	inactive	62 µg/mL (≈ 177 µM)	100%	100%	60.9%	inactive	–	inactive	100%	90.9%	–	75 µg/mL (≈ 214 µM)	55 µg/mL (≈ 157 µM)	8.82%	3.78%	20.4%
O=c1c(C2N=C(c3ccccc3)SS2)coc2ccccc12 (stereo not given)	56.7%	88 µg/mL (≈ 270 µM)	90 µg/mL (≈ 277 µM)	inactive	inactive	58 µg/mL (≈ 178 µM)	100%	100%	85.5%	inactive	40 µg/mL (≈ 123 µM)	inactive	100%	73.9%	32 µg/mL (≈ 98.3 µM)	30 µg/mL (≈ 92.2 µM)	68 µg/mL (≈ 209 µM)	44.3%	30.2%	24.8%
Cc1ccc2occ(C3N=C(c4ccccc4)SS3)c(=O)c2c1 (stereo not given)	30%	132 µg/mL (≈ 389 µM)	150 µg/mL (≈ 442 µM)	inactive	inactive	82 µg/mL (≈ 242 µM)	100%	72.5%	60.9%	inactive	52 µg/mL (≈ 153 µM)	inactive	100%	92.7%	95 µg/mL (≈ 280 µM)	60 µg/mL (≈ 177 µM)	54 µg/mL (≈ 159 µM)	21%	35%	–
O=C(O)c1cn(C2CC2)c2cc(N3CCNCC3)c(F)cc2c1=O [CIPROFLOXACIN]	–	1.2 µg/mL (≈ 3.62 µM)	–	–	–	1.4 µg/mL (≈ 4.23 µM)	–	–	–	–	–	1.8 µg/mL (≈ 5.43 µM)	–	–	–	–	0.9 µg/mL (≈ 2.72 µM)	–	–	–
O=c1c(C2N=C(c3ccccc3)SS2)coc2cc(Cl)c(F)cc12 (stereo not given)	14%	350 µg/mL (≈ 926 µM)	90 µg/mL (≈ 238 µM)	inactive	inactive	52 µg/mL (≈ 138 µM)	100%	30.5%	98.5%	inactive	28 µg/mL (≈ 74.1 µM)	inactive	100%	68.7%	5 µg/mL (≈ 13.2 µM)	40 µg/mL (≈ 106 µM)	72 µg/mL (≈ 191 µM)	48.3%	32.9%	–
O=c1c(C(=S)Nc2ccccc2)coc2ccccc12	85.5%	62 µg/mL (≈ 220 µM)	90 µg/mL (≈ 320 µM)	inactive	inactive	92 µg/mL (≈ 327 µM)	100%	100%	55.3%	inactive	–	inactive	100%	76.2%	–	–	70 µg/mL (≈ 249 µM)	–	35.6%	38.5%
